Calls of active or inactive are those of the source.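 How the source made its calls: active means compounds whose fitted half-maximal concentration for reducing fibroblast viability is 100 µM or lower; inactive means the rest.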

This assay is described as follows: inhibition of LL 47 lung fibroblast growth, concentration-response curve, selectivity screen for endothelial cell growth inhibitor project, cellular system, ATP luminescence readout (AID 821).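 Further: 100% = median of untreated cell-only wells and 0% = no luminescence.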 To be noted: LL 47 lung fibroblast viability, ATP luminescence; at 20 µM (top of the series). The gist of the method:
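Assay system: LL 47 human lung fibroblast cells | Amount: 1,150 cells/well | Schedule: 72 h exposure, 37 °C | Measured by: CellTiter-Glo luminescence | Measure: Percent viability relative to untreated wells, EC50 via 4-parameter fit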

As a reminder, the viability is a read-out of living cells in per cent, often relative to untreated cells. With `CCOC(=O)c1sc(NC(=O)CSc2nnnn2-c2ccc(C)c(C)c2)nc1C`, the viability was 83.3% (inactive). `CCOC(=O)c1cc2c(N)c(C(=O)c3cc(C#N)c(SC)nc3C)sc2nc1C`: the viability is 101% (inactive). In the case of `CC(Nc1nc(N2CCN(S(C)(=O)=O)CC2)nc2ccccc12)c1ccccc1` (configuration not stated), the viability was 92.9% (inactive). Take `CCN1CCN(c2ncc(C(=O)Nc3cc(Cl)c(OC)cc3OC)c3ccccc23)CC1`: the viability was 103% (inactive). For `O=C(CSc1ccc2c(c1)OCCO2)Nc1ccc(Cl)cn1` the value was 94.9% (inactive); for `CCn1c(Cc2ccc(OC)cc2)nnc1SCC(=O)Nc1cccc(C(=O)OC)c1`, 96.9% (inactive). Consider `Cc1ccc(S(=O)(=O)c2c(C)nn(C(C)(C)C)c2OC(=O)c2ccco2)cc1`, for which the viability is 108% (inactive). `COc1ccc(CCC(=O)N2CCN(C3CCCCC3)CC2)cc1`: the viability was 95.1% (inactive). The figure for `O=c1oc(-c2ccccc2F)nc2c1cnn2-c1ccccc1` is 105% (inactive); for `Cc1cc(NC(=O)CSc2nc(C(C)C)nc3sc4c(c23)CCCC4)no1` it is 93.6% (inactive); for `COC(=O)c1ccc(NC(=O)Nc2ccc(F)c(Cl)c2)cc1` it is 106% (inactive). On to `O=C(CC1SCCNC1=O)Nc1cc(Cl)cc(Cl)c1` (configuration not stated), for which the viability is 100% (inactive). For `CCOC(=O)c1ccc(NC(=O)CCc2nc(-c3ccc(C)cc3)no2)cc1` the value was 98.6% (inactive). `CCOC(=O)CNC(=O)C(=O)c1c(O)[nH]c2ccccc12`: the viability was 96.6% (inactive). With `Cc1ccc(C(=O)Nc2ncc(Cc3ccc(F)cc3)s2)o1`, the viability was 117% (inactive). Turning to `Clc1cnc(N/N=C/c2cccs2)c(Cl)c1`, the viability was 88.3% (inactive).

For the compound `COc1ccc2cc3cc(C(=O)Nc4ccc5c(c4)OCCO5)oc3nc2c1`, the viability is 98.4% (inactive). In the case of `O=C(Cc1sc(-c2ccccc2Cl)nc1-c1ccccc1)Nc1ccccc1`, the viability is 99.7% (inactive).

For the compound `Cc1cccc(-c2nnc(NC(=O)c3ccc(Cl)cc3)o2)c1`, the viability is 87.4% (inactive). With `Cc1nc2c(C(=O)NCCC(C)C)c[nH]n2c(=O)c1Cc1ccccc1F`, the viability is 99.7% (inactive). Consider `Clc1ccccc1-c1ccc(/C=N/n2cnnc2)o1`, for which the viability is 111% (inactive). `Cc1cc(N2CCCCC2)nc2ccc(NC(=O)c3ccc(Br)o3)cc12`: the viability is 94.4% (inactive). In the case of `COc1ccc(CNC(=O)c2cc3c(C)nc4ccccc4c3o2)c(OC)c1`, the viability is 88.7% (inactive). As to `CCOc1ccc2nc(NC(=O)CSc3nc4c(c(=O)n(C)c(=O)n4C)n3C(C)C)sc2c1`, the viability is 102% (inactive).

`Cc1cccc(NC(=O)c2sc3nc4c(c(-c5cccs5)c3c2N)CN(C)CC4)c1`: the viability is 86.7% (inactive). In the case of `Cc1cc(C)cc(OC(=O)CS(=O)c2ccc(C(F)(F)F)cc2[N+](=O)[O-])c1` (configuration not stated), the viability is 98.3% (inactive).

For `CCCN(CCO)Cc1cccc(Br)c1`, the viability was 97.9% (inactive). `Nc1c(S(=O)(=O)c2ccccc2)c2nc3ccccc3nc2n1/N=C/c1cccc(O)c1`: the viability is 94.2% (inactive). As for `CSc1nc2c(cnn2-c2ccc(C)c(C)c2)c(=O)[nH]1`, the viability is 93.2% (inactive).

As to `Nc1c(C(=O)NCc2ccc(F)cc2)c2nc3ccccc3nc2n1CCCN1CCOCC1`, the viability is 85.7% (inactive).

In the case of `COc1ccc(OC)c(C(=O)CSc2nnc(-c3ccc(OC)c(OC)c3)o2)c1`, the viability was 88.4% (inactive). With `COc1cccc2c(C)nc(Nc3nc(CSc4nnc(C)s4)cc(=O)[nH]3)nc12`, the viability is 117% (inactive). As for `OC1(Cc2ccn[nH]2)CCCCC1`, the viability was 105% (inactive). The figure for `Cc1nc2ccccc2n1CCc1nc2c3ccccc3nc(SCC(=O)NCc3ccco3)n2n1` is 101% (inactive); for `COc1ccc(-c2noc(-c3ccc(Br)o3)n2)cc1OC` it is 116% (inactive).

Consider `COc1ccccc1NC(=O)C1C2C=CC(O2)C1C(=O)O` (configuration not stated), for which the viability was 100% (inactive).

As to `COCCn1c(SCC(=O)Nc2ccc(NC(=O)c3ccco3)c(OC)c2)nc2ccccc2c1=O`, the viability was 99.1% (inactive). Take `CCOc1ccc(NS(=O)(=O)c2ccc(OCC(=O)NCCCOC)cc2)cc1`: the viability was 93.1% (inactive). For the compound `Cc1ccc(-n2c(SCC(=O)Nc3ccc4c(c3)OCO4)nnc2-c2ccccn2)cc1`, the viability was 103% (inactive). With `O=C(Nc1ccc2nn(-c3ccccc3)nc2c1)c1ccc2c(c1)OCCO2`, the viability was 105% (inactive). As for `Cc1ccc2[nH]c3c(N4CCN(Cc5ccccc5)CC4)ncnc3c2c1`, the viability was 88.2% (inactive). As for `Cc1cc(C)n(CC(O)Cn2c3ccc(Br)cc3c3cc(Br)ccc32)c(=O)n1` (configuration not stated), the viability is 119% (inactive).

`N#CCc1nc2c3c4c(sc3ncn2n1)CCCC4`: the viability is 102% (inactive). For the compound `COC(=O)c1ccccc1NC(=O)c1cc(-c2cccs2)on1`, the viability was 90.8% (inactive). For the compound `Clc1ccc(Cn2cc(/C=N/n3cnnc3)c3ccccc32)c(Cl)c1`, the viability was 99% (inactive). For the compound `CCOC(=O)c1c(CN2CCN(c3ccccc3)CC2)oc2ccc(O)cc12`, the viability was 83.2% (inactive). `Cc1ccc(Cn2c(=S)[nH]c3ccc(N4CCOCC4)cc3c2=O)o1`: the viability was 85% (inactive). With `COc1ccc(Cc2nc(C(=O)Nc3ccc(Cl)cc3)cs2)cc1`, the viability is 84.3% (inactive).

Regarding `O=C1CCn2nc(-c3ccc(Cl)cc3)cc2N1`, the viability was 104% (inactive). Regarding `Cc1ccc(C(C#N)c2ccc(C(=O)c3ccc(F)cc3)cc2)cc1` (configuration not stated), the viability is 97.1% (inactive). On to `COc1ccc2cc3cc(C(=O)NCCc4ccc(OC)c(OC)c4)oc3nc2c1`, for which the viability is 109% (inactive).

Consider `Cc1cccc(Nc2nc(NCc3ccco3)nc(N3CCOCC3)n2)c1`, for which the viability was 80.4% (inactive). As to `COc1ccc(NC(=O)CSc2nnc(CNC(=O)COc3ccc(Cl)cc3)o2)c(OC)c1`, the viability was 97% (inactive). Take `CCOc1ccc2nc(NC(=O)CN3CCC(n4nnc5cc(F)ccc54)CC3)sc2c1`: the viability is 82.7% (inactive). In the case of `Cc1ccc(-n2c(SCC(=O)Nc3nccs3)nc3c(c2=O)SCC3)cc1`, the viability was 107% (inactive). As to `O=C(Cn1cc(C(=O)c2ccccc2F)c2ccccc21)NCc1ccco1`, the viability is 104% (inactive).

On to `O=C1c2[nH]nc(-c3ccccc3O)c2C(c2cccc(Cl)c2)N1Cc1ccco1` (configuration not stated), for which the viability was 98.4% (inactive). On to `Cc1cccc(NC(=O)c2cc(NC(=O)c3ccco3)ccc2N2CCCCC2)c1`, for which the viability was 82.5% (inactive). For the compound `CCCS(=O)(=O)N1CCC(C(=O)N2CCC3(CC2)OCCO3)CC1`, the viability was 97.5% (inactive). In the case of `Cc1cc(=O)[nH]c2ccc(Cl)cc12`, the viability is 102% (inactive). For `CNC(=O)c1ccc(-c2sc3nc(N4CCOCC4)c4c(c3c2N)CCCC4)o1`, the viability was 90.4% (inactive).

Turning to `CCCCOc1ccc(C(=O)OC2CC(C)N(C)CC2C)cc1` (configuration not stated), the viability is 96.4% (inactive).

The values above are taken from PubChem BioAssay AID821 (SRMLSC, 2007).
